Experimental data collected from several papers.
Effect on: enzyme activity
Action: inhibitor
BMP2K: BMP-2-inducible protein kinase (BMP2K, Homo sapiens, UniProt Q9NSY1)
murC: UDP-N-acetylmuramate--L-alanine ligase (murC, Escherichia coli K-12, UniProt P17952)
ACVR2B: Activin receptor type-2B (ACVR2B, Homo sapiens, UniProt Q13705)
COQ8B: Atypical kinase COQ8B, mitochondrial (COQ8B, Homo sapiens, UniProt Q96D53)

Cc1nn(CC(F)(F)F)cc1Nc1nccc(NCCCNC(=O)C2CCC2)n1 — remaining activity (BMP2K; radiometric; 1 µM): 101%
O=[N+]([O-])c1ccccc1S(=O)(=O)Oc1ccccc1C=NNS(=O)(=O)c1ccc2ccccc2c1 — remaining activity (murC; absorbance; 50 µM): 55%
CCCOc1ccc(OC)c(F)c1C(=O)c1ccc(C(=O)N[C@@H]2CNC[C@H]2NC(=O)c2ccc3[nH]ncc3c2)cc1 — remaining activity (Rho-associated protein kinase 2 (ROCK2, Homo sapiens, UniProt O75116); 50 nM): 38%
O=C(Nc1ccccc1C=NNS(=O)(=O)c1ccc2ccccc2c1)c1cc([N+](=O)[O-])cc([N+](=O)[O-])c1 — remaining activity (murC; absorbance; 100 µM): 51%
Cc1nn(CC(F)(F)F)cc1Nc1nccc(NCc2ccc(S(N)(=O)=O)cc2)n1 — remaining activity (BMP2K; radiometric; 1 µM): 86%
CC(C)(C)c1nc(-c2cccc(NS(=O)(=O)c3c(F)cccc3F)c2F)c(-c2ccnc(N)n2)s1 — remaining activity (ACVR2B; radiometric; 1 µM): 46%
O=[N+]([O-])c1ccc(S(=O)(=O)Oc2ccccc2C=NNS(=O)(=O)c2ccc3ccccc3c2)cc1 — remaining activity (murC; absorbance; 100 µM): 75%
Cc1nn(CC(F)(F)F)cc1Nc1nccc(NCCc2cnc[nH]2)n1 — remaining activity (BMP2K; radiometric; 1 µM): 104%
CC(C)(C)c1nc2c(s1)c1nc(N)ncc1c1ccc(NS(=O)(=O)c3c(F)cccc3F)c(F)c12 — remaining activity (ACVR2B; radiometric; 1 µM): 88%
COc1cc(Cl)c(C(=O)N[C@@H](CN[C@H]2CC[C@@H](N)CC2)Cc2ccc(C#N)cc2)cc1-c1ccc(CN[C@H](C)c2ccc(C)cc2)o1 — remaining activity (MAPK/MAK/MRK overlapping kinase (MOK, Homo sapiens, UniProt Q9UQ07); 1 µM): 102%
Brc1cnc(Nc2cccc(CN3CCOCC3)c2)nc1NCCc1c[nH]cn1 — remaining activity (BMP2K; radiometric; 1 µM): 1%
Nc1ncnc2occ(-c3ccc(NC(=O)Nc4cc(C(F)(F)F)ccc4F)cc3)c12 — remaining activity (COQ8B; 20 µM): 24%
O=[N+]([O-])c1cccc(COc2cccc(C=NNS(=O)(=O)c3ccc4ccccc4c3)c2)c1 — remaining activity (murC; absorbance; 50 µM): 58%
NS(=O)(=O)c1ccc(CNc2nc(Nc3cccc(CN4CCOCC4)c3)ncc2C2CC2)cc1 — remaining activity (BMP2K; radiometric; 1 µM): 68%
Cc1ccc(C(=O)Nc2ccc(CN3CCN(C)CC3)c(C(F)(F)F)c2)cc1C#Cc1cnc2cccnn12 — remaining activity (COQ8B; 23.5 nM): 89%
O=[N+]([O-])c1cccc(S(=O)(=O)Oc2ccccc2C=NNS(=O)(=O)c2ccc3ccccc3c2)c1 — remaining activity (murC; absorbance; 50 µM): 65%
